Kir21 block – inhibitors of mouse Kir2.1 inward-rectifier potassium channel; B-score at 10 µM; Inward rectifier potassium channel 2 (Mus musculus), P35561; 0.85% of 310,000 active; HEK293-Kir2.1, FluxOR thallium flux fluorescence; stronger effect = lower value; AID 1672, 2009;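 active = fluorescence ratio B-score at or below minus 3 SD of library scores, with starting-brightness B-score within 2 SD, cut at about -4.2 in these data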;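 also: channel flux triggered by added potassium and thallium sulfate stimulus; B-score of peak minus minimum fluorescence over baseline after thallium stimulus; more negative B-score means stronger Kir2.1 block with less thallium influx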
hERG rescue – hERG rescue from dofetilide block, primary screen, cell-based, CHO-hERG, FluxOR thallium flux, dofetilide IC70 | activation (rescue from dofetilide block), less the hit threshold, % at 10 µM | AID 1511, 2009 | 0.51% of 310,000 active | dofetilide IC70 present | Voltage-gated inwardly rectifying potassium channel KCNH2 (Homo sapiens), Q12809;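 active = activation above the mean of controls blocked by dofetilide plus 5 SD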;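 also: thallium influx through hERG after potassium depolarization seen as dye fluorescence rise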
KCNQ1 pot – potentiators or activators of KCNQ1 channel, primary screen, cell-based, thallium flux, high-throughput; Potassium voltage-gated channel subfamily KQT member 1 (Homo sapiens), P51787; CHO-K1 KCNQ1, thallium flux FluxOR fluorescence; stronger effect = higher value; B-score at 10 µM; 0.35% of 310,000 active; AID 2648, 2010;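 active = fluorescence ratio B-score, a plate-corrected score, at least three library SD, with initial intensity B-score within 5 SD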
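assay system = KCNQ1-transfected CHO-K1 cells | medium = assay buffer with matched DMSO | probe or stimulus = depolarizing K+/Tl+ stimulus, K2SO4 and Tl2SO4 each 12.5 mM in 5x stock | dosing = single dose | incubation = dye 90 min, compound 20 min, room temperature | detection = kinetic FluxOR fluorescence, 10 s baseline plus 110 s post-stimulus | evaluation = ratio B score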
KCNQ1 block – inhibitors of human KCNQ1 channel, primary screen, cell-based, thallium flux, high-throughput. Potassium voltage-gated channel subfamily KQT member 1 (Homo sapiens), P51787. CHO-K1 KCNQ1, FluxOR thallium flux fluorescence; stronger effect = higher value. B-score at 10 µM. 1.3% of 310,000 active. AID 2642, 2010;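 active = compounds whose thallium flux B-score, printed positive for inhibition, exceeds three library SD while starting fluorescence stays within three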;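 also: channel opened by potassium depolarization with thallium stimulus after 20 min compound exposure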
KCNK3 inh – human KCNK3 channel inhibitors, primary screen, CHO cells, FluxOR thallium flux, B-score; FluxOR fluorescence; stronger effect = lower value; B-score at 10 µM; Potassium channel subfamily K member 3 (Homo sapiens), O14649; 0.84% of 340,000 active;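 active = B-score under library mean minus 4 SD, starting fluorescence ratio at most library mean plus 5 SD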;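 also: more negative B-score means stronger inhibition of thallium flux through KCNK3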
KCNK9 inh – KCNK9 potassium channel inhibitors, primary screen, HEK293 cells, thallium flux. Potassium channel subfamily K member 9 (Homo sapiens), Q9NPC2. FluxOR thallium flux fluorescence; stronger effect = lower value. B-score at 10 µM. 1.2% of 310,000 active;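 active = ratio B-score over 3 SD below the library mean, with starting fluorescence within 5 SD of its mean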;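 also: negative B-score means less thallium flux so channel inhibition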
Numbers without * were called inactive; i = inactive; · = no result given. Compounds with a hit are over-represented: about 3.7% of the library has one in this group of screens.

SMILES	Kir21 block	hERG rescue	KCNQ1 pot	KCNQ1 block	KCNK3 inh	KCNK9 inh
CCN(CC(=O)Nc1ccc(OC)cc1)CC(=O)Nc1sc2c(c1C(=O)OC)CCCC2	·	·	·	·	i	·
CCn1c(CSCc2ccc(C)cc2)nnc1SCC(=O)NCc1ccccc1	-6*	-20	i	i	i	i
O=C(Nc1ccccc1C(=O)NCCc1ccccc1)c1cnccn1	-0.59	-1	i	i	i	i
CC(=O)N(CCC(Cc1ccccc1)c1ccc2c(c1)OCO2)Cc1ccc(Cl)cc1 (configuration not stated)	-3.8	0	i	11*	-8.9*	-7.3*
CCOc1ccccc1C(=O)NC(C(=O)N(C)Cc1ccc2c(c1)OCO2)C(C)C (configuration not stated)	·	·	·	·	-9.2*	·
CC(=O)Oc1ccc2ccc(=O)oc2c1	-0.3	-4	i	i	i	i
COc1cc(/C=C2/SC(=S)N(CC(=O)O)C2=O)ccc1OCC(=O)Nc1ccc(C)c(C)c1	1.2	19*	i	i	i	i
N#C/C(=C\c1cccnc1)C(=O)Nc1cccc2ccccc12	-4.5*	-5	i	i	i	i
Cc1cn(CC(=O)NCc2ccc(N(C)C)cc2)c(=O)[nH]c1=O	·	·	·	·	i	·
CCn1c2ccccc2c2cc(NC(=O)CNCC3CCCO3)ccc21 (configuration not stated)	-9.1*	-13	i	i	i	i
CCCCN(CC)C(=O)CSc1nc2c(sc(=S)n2-c2ccc(OCC)cc2)c(=O)[nH]1	2.2	-19	i	8*	i	i
COc1ccccc1N1CCN(C(=O)CCNC(=O)c2ccco2)CC1	·	·	·	·	i	·
Cc1ccc(C(C(=O)NCc2ccccc2)N(Cc2cccs2)C(=O)c2ccc3c(c2)OCCO3)cc1 (configuration not stated)	-0.12	-10	i	i	i	i
COC(=O)C1=C(C)N(Cc2ccc(C)cc2)C(=O)/C1=C\c1cc(OC)c(OC)c(OC)c1	-0.7	-14	i	i	i	-6.6*
N#Cc1ccc(N2Cc3ccccc3C2=NC(=O)c2cccnc2Cl)cc1	2.1	-8	i	i	i	i
CNC[C@H](NC[C@@H](NCCCc1ccccc1)c1ccccc1)[C@H](C)O	-0.05	-12	i	i	i	i
CCCCCCCNC(=O)C1(CC2CC(c3cccc(Br)c3)=NO2)CCNCC1 (configuration not stated)	-11*	-20	i	i	i	i
O=C(NCCn1cccn1)C1CCC(=O)N(CCc2ccccc2)C1 (configuration not stated)	0.06	-12	i	i	i	i
Cc1noc(C)c1COC(=O)c1ccccc1NC(=O)Cc1ccccc1	-1.5	-8	i	i	i	i
O=c1[nH]c(=S)[nH]cc1Oc1ccc(Br)cc1Br	·	·	·	·	i	·
O=C1CC(c2ccco2)CC(O)=C1C=Nc1cc(Cl)ccc1O (configuration not stated)	0.88	-17	i	6*	i	i
COc1ccc(OC)c(C(c2nnnn2C2CCCC2)N2CCN(c3ccccc3F)CC2)c1 (configuration not stated)	0.38	-7	i	i	i	-8.9*
CC(C)(O)C(=O)NNC(=S)Nc1cccc(C(F)(F)F)c1	1.5	-2	i	7*	i	i
COc1ccc(-c2cc(C(=O)NCCc3ccc(S(N)(=O)=O)cc3)c3ccccc3n2)cc1	0.69	-8	i	i	i	i
Cc1c(C(=O)O)cccc1-c1ccc(/C=N/n2cnnc2)o1	-0.02	-8	i	i	i	i
COc1cc(NC(=O)COc2ccc(Cl)cc2)ccc1NC(=O)C(C)C	0.33	2	i	i	i	i

From PubChem BioAssay
